Laboratory results as given in PubChem BioAssay.
Calls of active or inactive are those of the source.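 How the source made its calls, unless noted: active means viability at or below 30% in both replicate assays; inconclusive means viability at or below 30% in just one of the two assays; inactive means the rest.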

Tests used:
[1] = reducers of endogenous Her2 protein level, primary screen, SKBR3 breast tumor cells, AlphaScreen, ATP viability (AID 461;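 active means Her2 level under about 52% in both replicate screens, with viability over 70% of control, limit read from the data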;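 on Her2 level: lower value means less Her2 protein in the cells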;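 on viability: percent of carrier control wells set as 100% viability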); details: 18-24 h, measured here: SKBR3 viability, ATP luminescence, at 10 µM
[2] = molecular target: Receptor tyrosine-protein kinase erbB-2 (Homo sapiens) (UniProt P04626); assay: as above; details: 18-24 h, at 10 µM, stronger effect = lower value
Chain of Receptor tyrosine-protein kinase erbB-2 (Homo sapiens) (P04626 whole entry, looked up): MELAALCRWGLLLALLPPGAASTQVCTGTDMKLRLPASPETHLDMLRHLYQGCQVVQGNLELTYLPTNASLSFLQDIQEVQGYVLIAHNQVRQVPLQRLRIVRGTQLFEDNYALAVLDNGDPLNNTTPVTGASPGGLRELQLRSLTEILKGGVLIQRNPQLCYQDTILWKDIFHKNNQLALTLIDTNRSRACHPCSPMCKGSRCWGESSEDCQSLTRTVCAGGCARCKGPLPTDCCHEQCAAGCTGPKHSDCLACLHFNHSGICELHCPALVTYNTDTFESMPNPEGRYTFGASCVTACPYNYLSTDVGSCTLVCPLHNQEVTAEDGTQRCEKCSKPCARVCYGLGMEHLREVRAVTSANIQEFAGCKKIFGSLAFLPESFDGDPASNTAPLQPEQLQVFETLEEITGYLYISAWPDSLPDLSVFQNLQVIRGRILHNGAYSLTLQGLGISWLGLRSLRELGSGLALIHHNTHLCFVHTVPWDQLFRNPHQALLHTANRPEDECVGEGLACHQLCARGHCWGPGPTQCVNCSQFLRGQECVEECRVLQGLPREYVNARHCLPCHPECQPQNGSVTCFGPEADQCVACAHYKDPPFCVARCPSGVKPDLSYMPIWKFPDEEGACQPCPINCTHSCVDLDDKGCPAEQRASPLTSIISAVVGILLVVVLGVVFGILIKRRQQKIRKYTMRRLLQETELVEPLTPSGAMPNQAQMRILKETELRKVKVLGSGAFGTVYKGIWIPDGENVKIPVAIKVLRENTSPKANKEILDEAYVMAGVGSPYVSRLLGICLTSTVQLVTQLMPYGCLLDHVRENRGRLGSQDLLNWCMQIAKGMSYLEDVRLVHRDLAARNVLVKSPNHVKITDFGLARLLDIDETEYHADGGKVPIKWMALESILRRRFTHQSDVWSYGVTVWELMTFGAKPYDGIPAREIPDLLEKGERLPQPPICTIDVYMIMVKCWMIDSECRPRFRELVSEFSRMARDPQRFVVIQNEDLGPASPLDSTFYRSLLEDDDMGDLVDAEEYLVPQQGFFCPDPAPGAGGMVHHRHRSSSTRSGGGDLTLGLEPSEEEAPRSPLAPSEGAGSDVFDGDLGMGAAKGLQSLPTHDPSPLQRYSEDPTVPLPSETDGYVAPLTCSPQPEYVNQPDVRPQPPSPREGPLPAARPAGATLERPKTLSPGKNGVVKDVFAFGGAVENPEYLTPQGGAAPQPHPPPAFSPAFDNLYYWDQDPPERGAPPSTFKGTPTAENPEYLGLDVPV

[3] = SK-BR-3 cell growth inhibitors, pilot screen, 24 h, human (AID 572;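 active means viability at or below 10% of carrier control in both of two separate runs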;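 further: compound exposure lasted between 18 and 24 h rather than exactly 24 h; 100% = carrier-treated control wells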); details: SK-BR-3 viability, CellTiter-Glo luminescence, at 10 µM, stronger effect = lower value
[4] = HUVEC growth inhibition – cell-based, human, primary screen (AID 575); details: HUVEC proliferation, CellTiter-Glo luminescence, 72 h; at 10 µM; stronger effect = lower value;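 further: 100% = median of untreated cell wells with 0.1% DMSO on each plate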
Method in brief: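 System: primary human umbilical vein endothelial cells; Quantity: 1250 endothelial cells in each well; Buffer or medium: supplemented EBM, 2% fetal bovine serum; Doses: one dose, 10 µM final, 0.1% DMSO; Incubation: 72 h compound incubation; Technique: ATP-based CellTiter-Glo luminescent read; Evaluation: percent of median DMSO-control luminescence; Controls: vehicle and MePR control wells.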

[5] = growth inhibitors of H69AR lung tumor, primary screen, human, duplicate replicates (AID 580;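 active means viability at or under a set limit in both replicates, limit being median viability minus 3 SD, cut at about 48% in these data, passing the limit was not always enough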;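 further: 100% = mean luminescence of untreated wells and 0% = no signal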); details: H69AR lung tumor cells viability, ATP luminescence, 72 h; at 10 µM; stronger effect = lower value
[6] = reversal of MRP1-mediated doxorubicin resistance, pilot screen, H69AR cells, doxorubicin co-treatment (AID 601;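 active means viability loss from added drug above about 55%, and viability with drug at most 40%, in both replicates, limit read from the data, passing the limit was not always enough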); details: CellTiter-Glo, 72 h, at 10 µM; for differential viability (reversal): stronger effect = higher value
[7] = 384-well plate pilot, post-Golgi transport modulator project, inhibition of yeast transport mutant growth (AID 636; in the data active means inhibition above about 31%); details: absorbance 615 nm, about 18 h, stronger effect = higher value
[8] = growth suppression of yeast trafficking mutant, preliminary HTS, modulators of trafficking downstream of Golgi apparatus project, 1536-format plate, OD 615 nm (AID 637; in the data active means inhibition above about 30%); details: yeast transport mutant growth, absorbance 615 nm, 18 h; stronger effect = higher value
[9] = H69AR cells + 2 uM doxorubicin, measured here: viability with 2 uM doxorubicin, stronger effect = lower value
[10] = H69AR cells, compound alone cytotoxicity

Compound	viability [1]	Her2 level [2]	viability [3]	viability [4]	viability [5]	differential viability (reversal) ([6]; H69AR cells + 2 uM doxorubicin)	viability [6, 9]	viability [6, 10]	inhibition [7]	inhibition [8]
COc1ccc(Br)cc1S(=O)(=O)N1CC(C)OC(C)C1 (stereo not given)	90.5%	100% (inactive)	90.5% (inactive)	95.6% (inactive)	91.3% (inactive)	-4.83% (inactive)	96.2%	91.3%	1.73% (inactive)	-6.35% (inactive)
CCC(C)NC(=O)c1cc(-c2ccc(OC)cc2)on1 (stereo not given)	106%	94% (inactive)	106% (inactive)	118% (inactive)	89.8% (inactive)	0.48% (inactive)	89.3%	89.8%	-8.24% (inactive)	1.33% (inactive)
Cc1ccc(-c2cc(C(=O)NCc3ccc4c(c3)OCO4)no2)cc1	96%	77% (inactive)	96% (inactive)	84.9% (inactive)	90.8% (inactive)	5.94% (inactive)	84.9%	90.8%	-7.43% (inactive)	-0.33% (inactive)
c1ccc(SCc2nc3ccccc3[nH]2)nc1	99.5%	107% (inactive)	99.5% (inactive)	103% (inactive)	90.6% (inactive)	-6.88% (inactive)	97.5%	90.6%	-5.87% (inactive)	22.3% (inactive)
O=C(NCC(=O)N(c1cnc2ccccc2c1)C(C(=O)NC1CCCC1)c1ccncc1)c1ccco1 (stereo not given)	86%	94% (inactive)	86% (inactive)	94.5% (inactive)	90.1% (inactive)	-3.65% (inactive)	93.7%	90.1%	3.64% (inactive)	13.4% (inactive)
CN(C)C=Nc1nonc1N	110%	106% (inactive)	110% (inactive)	95.3% (inactive)	94.1% (inactive)	2.63% (inactive)	91.4%	94.1%	-5.53% (inactive)	1.97% (inactive)
CCOC(=O)c1ccc(Oc2cc(C)nc(SC)n2)cc1	88.5%	99% (inactive)	88.5% (inactive)	36.8% (inactive)	16.5% (active)	-52% (inactive)	68.5%	16.5%	-5.54% (inactive)	2.3% (inactive)
CCOC(=O)c1oc2ccccc2c1CSc1nnnn1-c1ccc(C)cc1	94.5%	99% (inactive)	94.5% (inactive)	83.2% (inactive)	69.3% (inactive)	-18.7% (inactive)	88%	69.3%	2.08% (inactive)	-6.98% (inactive)
Cc1cc(C)n(-c2nc3ccccc3c(=O)n2OCCOc2ccccc2)n1	78%	93% (inactive)	78% (inactive)	97.2% (inactive)	89.6% (inactive)	10.3% (inactive)	79.3%	89.6%	-0.13% (inactive)	-6.07% (inactive)
Nc1nc(CSCc2ccccc2)nc(N2CCOCC2)n1	99.5%	93.5% (inactive)	99.5% (inactive)	109% (inactive)	95% (inactive)	5.8% (inactive)	89.2%	95%	-5.27% (inactive)	-8.67% (inactive)
Cc1cc(NC(=O)COc2cccc3cccnc23)no1	93%	75% (inactive)	93% (inactive)	102% (inactive)	81% (inactive)	1.54% (inactive)	79.5%	81%	-5.47% (inactive)	-2.79% (inactive)
CCCCS(=O)(=O)NC1=NCN(C2CCN(Cc3ccccc3)CC2)CN1	116%	98.5% (inactive)	116% (inactive)	91.5% (inactive)	111% (inactive)	9.66% (inactive)	101%	111%	-2.7% (inactive)	-2.22% (inactive)
CCOC(=O)C1=C(O)CCn2c1nc1ccccc12	122%	116% (inactive)	122% (inactive)	101% (inactive)	101% (inactive)	17.7% (inactive)	83.6%	101%	-8.9% (inactive)	0% (inactive)
O=C(CSc1nnc(C2CC2)n1Cc1ccccc1)c1ccc(S(=O)(=O)N2CCOCC2)cc1	120%	92% (inactive)	120% (inactive)	95% (inactive)	86.9% (inactive)	12.5% (inactive)	74.4%	86.9%	-1.82% (inactive)	6.72% (inactive)
CCOc1ccc2nc(SCc3ccc(C(=O)OC)o3)[nH]c2c1	77%	87.5% (inactive)	77% (inactive)	89.5% (inactive)	109% (inactive)	12.7% (inactive)	96.4%	109%	-0.4% (inactive)	-2.42% (inactive)
